Laboratory results taken from ChEMBL document CHEMBL4177559, “Design, Synthesis, and Evaluation of a Series of Novel Benzocyclobutene Derivatives as General Anesthetics” (J Med Chem, 2017).

How the values were obtained:
[1] = Clearance in Sprague-Dawley rat at 1 mg/kg, iv administered as single dose; type: ADME, organism-based; conditions: in vivo
Mus musculus [2] = assay: Anesthetic activity in iv dosed ICR mouse assessed as onset time for loss of righting reflex administered as single bolus dose; type: functional
How it was run: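 ICR mice (fasted, 18−22 g, 10 per dose group, 7−9 groups) got one tail-vein iv bolus (~10 s) in 5% DMSO/5−10% Solutol HS-15/85−90% saline. Onset was the time from dosing to loss of righting reflex.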

[3] = Therapeutic index, ratio of LD50 for toxicity in ICR mouse to ED50 for anesthetic effect in ICR mouse; type: organism-based; conditions: in vivo, read-out: Ratio LD50/ED50
How it was run: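 Fasted ICR mice (18−22 g, male and female), 7−9 dose groups of 10, given a single ~10 s iv bolus into the lateral tail vein in 5% DMSO, 5−10% Solutol HS-15, 85−90% saline. Loss of righting reflex scored; ED50 and LD50 derived by nonlinear fitting; TI = LD50/ED50.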

Mus musculus [4] = assay: Anesthetic activity in iv dosed ICR mouse assessed as anesthetic duration time by measuring loss of righting reflex administered as single bolus dose; type: functional
How it was run: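 Fasted ICR mice (18−22 g, 10 per group) received a single ~10 s lateral tail-vein bolus in 5% DMSO/5−10% Solutol HS-15/saline. Duration was the time from dosing to recovery of righting reflex, recorded at the dose giving 100% loss of righting reflex.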

Mus musculus [5] = assay: Anesthetic activity in iv dosed ICR mouse assessed as dose required to produce anesthesia administered as single bolus dose; type: functional
How it was run: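 Fasted ICR mice (18−22 g, male and female) were randomised into 7−9 dose groups of 10 each. Each received one intravenous bolus over about 10 s in the lateral tail vein. Vehicle was 5% DMSO, 5−10% Solutol HS-15 and 85−90% saline. The endpoint was loss of righting reflex, and ED50 was derived by nonlinear fitting of dose–response.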

[6] = AUC in Sprague-Dawley rat at 1 mg/kg, iv administered as single dose; type: ADME, organism-based; conditions: in vivo
Rattus norvegicus = assay: Cmax in Sprague-Dawley rat at 1 mg/kg, iv administered as single dose; type: ADME, organism-based; set-up: dose 1 mg/kg, route intravenous; conditions: in vivo

Row | clearance [1] | Structure (SMILES) | Time (Mus musculus [2]) | selectivity ratio [3] | Time (Mus musculus [4]) | ED50 (Mus musculus [5]) | AUC [6] | Cmax (Rattus norvegicus)
1 | 77 mL/min/kg | CC(C)c1ccc2c(c1O)[C@H](C)C2 | – | – | – | – | – | –
2 | 67 mL/min/kg | CC(C)c1ccc2c(c1O)[C@@H](C)C2 | – | – | – | – | – | –
3 | – | CC(C)c1ccc2c(c1O)C(C)(N=[N+]=[N-])C2 (racemic) | <10 s | 5.9 | 381.7 s | 9.4 mg/kg | – | –
4 | – | CC(C)c1cccc(C(C)C)c1O [PROPOFOL] | <10 s | 2.7 | 303.2 s | – | 77 ng·h/mL | 384 ng/mL
